Results taken from ChEMBL document CHEMBL2413060, “Synthesis, biological evaluation and molecular docking studies of some pyrimidine derivatives” (2013).
Values after ≈ are worked out from the molar mass of the structure shown.

Columns and labels:
Type in all cases: functional
[1] = system: Shigella flexneri; assay: Antibacterial activity against Shigella flexneri ATCC 15391 after 24 hrs by two-fold serial dilution method; details: ATCC 15391, 24 h
Procedure, shortened: (§1)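 Two-fold serial broth dilution in sterile nutrient broth at 500, 250, 125, 62.5, 31.25, 15.63, 7.82 and 3.91 µg/ml, with dimethylformamide ≤2.5%. Organisms were pre-grown 24 h in broth, and 0.1 ml inoculum was added per 5 ml tube. Tubes were incubated at 37°C, 24 h for bacteria and 48 h for fungi. MIC was taken as the lowest concentration giving no turbidity.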

[2] = system: NCI/ADR-RES; assay: Cytotoxicity against human NCI/ADR-RES cells assessed as growth inhibition at 10 uM; details: read-out: GI
Procedure, shortened: (§2)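 Single-dose screen on human tumour cell lines. Growth of treated cells is expressed as percent of untreated growth, plotted as a mean graph, and reported as percent growth inhibition.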

[3] = system: Shigella flexneri; assay: Antibacterial activity against Shigella flexneri ATCC 15391 after 24 hrs by two-fold serial dilution method relative to ofloxacin
[4] = system: NCI-H23; assay: Cytotoxicity against human NCI-H23 cells assessed as growth inhibition at 10 uM; details: read-out: GI; procedure, shortened: as §2
[5] = system: Malme-3M; assay: Cytotoxicity against human MALME-3M cells assessed as growth inhibition at 10 uM; details: read-out: GI
[6] = system: Staphylococcus aureus; assay: Antibacterial activity against Staphylococcus aureus ATCC 6538P assessed as diameter of inhibition zone at 1 mg/ml after 24 hrs by cup diffusion method (reference value: 15 mm); details: read-out: DIZ
[7] = system: Shigella flexneri; assay: Antibacterial activity against Shigella flexneri ATCC 15391 assessed as diameter of inhibition zone at 1 mg/ml after 24 hrs by cup diffusion method (reference value: 17 mm); details: ATCC 15391, 24 h, read-out: DIZ
[8] = system: Pseudomonas aeruginosa; assay: Antibacterial activity against Pseudomonas aeruginosa ATCC 9027 assessed as diameter of inhibition zone at 1 mg/ml after 24 hrs by cup diffusion method (reference value: 16 mm); details: ATCC 9027, 24 h, read-out: DIZ
[9] = system: SNB-75; assay: Cytotoxicity against human SNB75 cells assessed as growth inhibition at 10 uM; details: read-out: GI; procedure, shortened: as §2
[10] = system: Candida albicans; assay: Antifungal activity against Candida albicans ATCC 2091 assessed as diameter of inhibition zone at 1 mg/ml after 48 hrs by cup diffusion method (reference value: 22 mm); details: ATCC 2091, 48 h, read-out: DIZ
[11] = system: Candida albicans; assay: Antifungal activity against Candida albicans ATCC 2091 after 48 hrs by two-fold serial dilution method relative to clotrimazole
[12] = system: Staphylococcus aureus; assay: Antibacterial activity against Staphylococcus aureus ATCC 6538P after 24 hrs by two-fold serial dilution method; procedure, shortened: as §1
[13] = system: Pseudomonas aeruginosa; assay: Antibacterial activity against Pseudomonas aeruginosa ATCC 9027 after 24 hrs by two-fold serial dilution method relative to ofloxacin
[14] = system: Candida albicans; assay: Antifungal activity against Candida albicans ATCC 2091 after 48 hrs by two-fold serial dilution method; details: ATCC 2091, 48 h; procedure, shortened: as §1
[15] = system: Pseudomonas aeruginosa; assay: Antibacterial activity against Pseudomonas aeruginosa ATCC 9027 after 24 hrs by two-fold serial dilution method; details: ATCC 9027, 24 h; procedure, shortened: as §1
[16] = system: HCC 2998; assay: Cytotoxicity against human HCC2998 cells assessed as growth inhibition at 10 uM; details: read-out: GI
[17] = system: HOP-62; assay: Cytotoxicity against human HOP62 cells assessed as growth inhibition at 10 uM; details: read-out: GI
[18] = system: MCF7; assay: Cytotoxicity against human MCF7 cells assessed as growth inhibition at 10 uM; details: read-out: GI; procedure, shortened: as §2
[19] = system: SK-MEL-2; assay: Cytotoxicity against human SK-MEL-2 cells assessed as growth inhibition at 10 uM; details: read-out: GI; procedure, shortened: as §2
[20] = system: PC-3; assay: Cytotoxicity against human PC3 cells assessed as growth inhibition at 10 uM; details: read-out: GI; procedure, shortened: as §2
[21] = system: UACC-62; assay: Cytotoxicity against human UACC62 cells assessed as growth inhibition at 10 uM; details: read-out: GI
Procedure, shortened: (§3)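 Single-dose screen in a sixty-cell human tumour line panel; percent growth of treated cells relative to untreated was read and reported as percentage growth inhibition, shown as a mean graph. Compounds meeting the threshold inhibition criteria went on to five-dose testing.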

[22] = Cytotoxicity against human EKVX cells assessed as growth inhibition at 10 uM; details: read-out: GI
[23] = system: A498; assay: Cytotoxicity against human A498 cells assessed as growth inhibition at 10 uM; details: read-out: GI
[24] = system: IGROV-1; assay: Cytotoxicity against human IGROV1 cells assessed as growth inhibition at 10 uM; details: read-out: GI
[25] = system: TK-10; assay: Cytotoxicity against human TK10 cells assessed as growth inhibition at 10 uM; details: read-out: GI; procedure, shortened: as §3
[26] = system: NCI-H522; assay: Cytotoxicity against human NCI-H522 cells assessed as growth inhibition at 10 uM; details: read-out: GI; procedure, shortened: as §2
[27] = system: Hs-578T; assay: Cytotoxicity against human Hs578T cells assessed as growth inhibition at 10 uM; details: read-out: GI
[28] = system: T47D; assay: Cytotoxicity against human T47D cells assessed as growth inhibition at 10 uM; details: read-out: GI; procedure, shortened: as §2
[29] = system: BT-549; assay: Cytotoxicity against human BT549 cells assessed as growth inhibition at 10 uM; details: read-out: GI
[30] = system: SF-295; assay: Cytotoxicity against human SF295 cells assessed as growth inhibition at 10 uM; details: read-out: GI; procedure, shortened: as §2
[31] = system: HOP-92; assay: Cytotoxicity against human HOP92 cells assessed as growth inhibition at 10 uM; details: read-out: GI
[32] = system: SR; assay: Cytotoxicity against human SR cells assessed as growth inhibition at 10 uM; details: read-out: GI; procedure, shortened: as §2
[33] = system: UACC-257; assay: Cytotoxicity against human UACC257 cells assessed as growth inhibition at 10 uM; details: read-out: GI; procedure, shortened: as §3
[34] = system: OVCAR-8; assay: Cytotoxicity against human OVCAR8 cells assessed as growth inhibition at 10 uM; details: read-out: GI; procedure, shortened: as §2

SMILES | MIC [1] [µg/mL] | MIC [12] [µg/mL] | MIC [15] [µg/mL] | inhibition of growth at 10 µM [2] [%] | Activity [3] [%] | inhibition of growth at 10 µM [4] [%] | inhibition of growth at 10 µM [5] [%] | zone of inhibition at 1000 µg/mL [6] [mm] | zone of inhibition at 1000 µg/mL [7] [mm] | zone of inhibition at 1000 µg/mL [8] [mm] | zone of inhibition at 1000 µg/mL [10] [mm] | Activity [13] [%] | also measured
N#Cc1c(N2CCOCC2)nc(=S)[nH]c1-c1ccccc1 | – | – | 125 (≈ 419 µM) | – | – | – | 104 | 15 | 17 | 18 | 22 | – | inhibition of growth at 10 µM [17]: 48.7%; inhibition of growth at 10 µM [18]: 43.4%; inhibition of growth at 10 µM [19]: 58.2%; inhibition of growth at 10 µM [20]: 53%; inhibition of growth at 10 µM [21]: 56.4%; inhibition of growth at 10 µM [22]: 43.2%; inhibition of growth at 10 µM [23]: 86.3%; inhibition of growth at 10 µM [24]: 70.9%; inhibition of growth at 10 µM [25]: 42.4%; inhibition of growth at 10 µM [26]: 40.4%; inhibition of growth at 10 µM [27]: 73.2%; inhibition of growth at 10 µM [28]: 62.7%; inhibition of growth at 10 µM [29]: 42.3%; inhibition of growth at 10 µM [30]: 45.5%; inhibition of growth at 10 µM [31]: 107%; inhibition of growth at 10 µM [9]: 84.9%; inhibition of growth at 10 µM [32]: 46.9%
N#Cc1c(N2CCN(Cc3ccccc3)CC2)nc(=S)[nH]c1-c1ccco1 | – | 3.91 (≈ 10.4 µM) | 125 (≈ 331 µM) | – | – | – | – | 18 | 17 | 20 | 29 | – | Activity [11]: 75%; MIC [14]: 125 µg/mL (≈ 331 µM)
Cn1c(NN)nc(-c2ccco2)c(C#N)c1=O | 125 (≈ 541 µM) | – | – | 55.9 | 60 | 54.7 | – | 15 | 20 | 16 | 22 | – | inhibition of growth at 10 µM [16]: 84.4%
CC1(C)S[C@@H]2[C@H](NC(=O)[C@H](N)c3ccccc3)C(=O)N2[C@H]1C(=O)O [AMPICILLIN] | – | 3.91 (≈ 11.2 µM) | – | – | – | – | – | 41 | 22 | 16 | – | – | –

Now from value to compound, other results behind:

MIC [1] [µg/mL] | MIC [12] [µg/mL] | MIC [15] [µg/mL] | SMILES | inhibition of growth at 10 µM [2] [%] | Activity [3] [%] | inhibition of growth at 10 µM [4] [%] | inhibition of growth at 10 µM [5] [%] | zone of inhibition at 1000 µg/mL [6] [mm] | zone of inhibition at 1000 µg/mL [7] [mm] | zone of inhibition at 1000 µg/mL [8] [mm] | zone of inhibition at 1000 µg/mL [10] [mm] | Activity [13] [%] | also measured
125 (≈ 570 µM) | – | – | N#Cc1c(-c2ccco2)[nH]c(=S)[nH]c1=O | 74.2 | 60 | 78.6 | 55.6 | 15 | 21 | 16 | 22 | – | inhibition of growth at 10 µM [9]: 42.8%
125 (≈ 381 µM) | 3.91 (≈ 11.9 µM) | 125 (≈ 381 µM) | CCN(CC)CCSc1nc(-c2ccccc2)c(C#N)c(=O)[nH]1 | 42 | 60 | – | – | 18 | 21 | 18 | 25 | 50 | Activity [11]: 62%; MIC [14]: 125 µg/mL (≈ 381 µM); inhibition of growth at 10 µM [16]: 107%
125 (≈ 422 µM) | – | – | N#Cc1c(N2CCCCC2)nc(=S)[nH]c1-c1ccccc1 | 75.8 | 60 | 81.2 | 48.7 | 15 | 20 | 16 | 22 | 60 | inhibition of growth at 10 µM [31]: 44.5%; inhibition of growth at 10 µM [32]: 44.6%
125 (≈ 323 µM) | – | 125 (≈ 323 µM) | N#Cc1c(N2CCN(Cc3ccccc3)CC2)nc(=S)[nH]c1-c1ccccc1 | – | 60 | – | – | 15 | 20 | 18 | 22 | 60 | –
125 (≈ 425 µM) | – | – | Cn1c(N2CCCCC2)nc(-c2ccccc2)c(C#N)c1=O | – | – | – | – | 15 | 24 | 17 | 22 | – | inhibition of growth at 10 µM [19]: 69.8%; inhibition of growth at 10 µM [33]: 71.9%; inhibition of growth at 10 µM [34]: 42.4%
125 (≈ 411 µM) | – | – | N#Cc1c(Cl)nc(SCC2CO2)nc1-c1ccccc1 (configuration not stated) | – | – | – | – | 15 | 22 | 16 | 22 | – | inhibition of growth at 10 µM [33]: 60.1%; inhibition of growth at 10 µM [34]: 48.4%
